Measurements taken from ChEMBL document CHEMBL4177603 (Bioorg Med Chem Lett, 2017).

What was measured:
[1] = target: T1, Sodium-dependent noradrenaline transporter (Homo sapiens, UniProt P23975); test: Displacement of [3H]nisoxetine from recombinant human norepinephrine transporter at 10 uM after 120 min by scintillation counting method
[2] = target: Sodium channel protein type 5 subunit alpha (Homo sapiens, UniProt Q14524); test: Inhibition of human Nav1.5 expressed in HEK cells by automated patchXpress electrophysiology method; format: ADME, cell-based
[3] = target: Sodium channel protein type 1 subunit alpha (Homo sapiens, UniProt P35498); test: Inhibition of human Nav1.1 expressed in HEK cells by patch clamp electrophysiology method; format: cell-based
[4] = target: Sodium channel protein type 3 subunit alpha (Homo sapiens, UniProt Q9NY46); test: Inhibition of human Nav1.3 expressed in HEK cells by patch clamp electrophysiology method; format: cell-based
[5] = target: Sodium channel protein type 10 subunit alpha (Homo sapiens, UniProt Q9Y5Y9); test: Inhibition of human Nav1.8 expressed in HEK cells by automated patchXpress electrophysiology method; format: cell-based
[6] = Clearance in dog blood at 0.3 mg/kg, iv via infusion for 0.5 hrs; format: ADME, organism-based, Canis lupus familiaris; conditions: whole blood
Method in brief: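 Blood clearance was calculated from the measured plasma clearance and the measured blood:plasma ratio.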

[7] = Unbound clearance in dog plasma at 0.3 mg/kg, iv via infusion for 0.5 hrs; format: ADME, organism-based, Canis lupus familiaris; conditions: in vivo
[8] = Volume of distribution at steady state in rat at 0.3 mg/kg, iv via infusion for 1 hr; format: ADME, organism-based; conditions: in vivo, read-out: Vdss
[9] = Protein binding in mouse plasma assessed as fraction unbound; format: ADME, cell-free
[10] = Protein binding in rat plasma assessed as fraction unbound; format: ADME, cell-free
[11] = Intrinsic clearance in mouse hepatocytes assessed per million cells; format: ADME, cell-based, Hepatocyte; conditions: read-out: CLH
[12] = Intrinsic clearance in dog hepatocytes assessed per million cells; format: ADME, cell-based, Canis lupus familiaris, Hepatocyte; conditions: read-out: CLH
[13] = Intrinsic clearance in human hepatocytes assessed per million cells; format: ADME, cell-based, Hepatocyte; conditions: read-out: CLH
[14] = target: Sodium channel protein type 8 subunit alpha (Rattus norvegicus, UniProt O88420); test: Inhibition of rat Nav1.6 expressed in HEK cells by patch clamp electrophysiology method; format: cell-based
[15] = Inhibition of cynomolgus monkey Nav1.7 expressed in HEK cells by automated patchXpress electrophysiology method; format: cell-based; conditions: Macaca fascicularis, HEK293
[16] = target: Adenosine receptor A2a (Homo sapiens) (UniProt P29274); test: Agonist activity at recombinant human full-length adenosine A2a receptor expressed in HEK293 cells assessed as effect on impedance at 10 uM by cellular dielectric spectroscopic method relative to control; format: functional, cell-based
[17] = target: Beta-2 adrenergic receptor (Homo sapiens) (UniProt P07550); test: Agonist activity at recombinant human beta2 receptor expressed in CHOK1 cells assessed as increase in cAMP accumulation at 10 uM after 30 mins by HTRF assay relative to control; format: functional, cell-based
[18] = target: Type-1 angiotensin II receptor (Homo sapiens) (UniProt P30556); test: Agonist activity at recombinant human AT1 receptor expressed in HEK293 cells assessed as increase in calcium flux at 10 uM by spectrophotometric method relative to control; format: functional, cell-based
[19] = target: Cannabinoid receptor 1 (Homo sapiens) (UniProt P21554); test: Agonist activity at recombinant human CB1 receptor expressed in CHOK1 cells assessed as increase in cAMP accumulation at 10 uM after 20 mins by HTRF assay relative to control; format: functional, cell-based
[20] = target: Vasopressin V1a receptor (Homo sapiens) (UniProt P37288); test: Agonist activity at human V1A receptor expressed in CHOK1 cells assessed as increase in calcium flux at 10 uM by fluorimetric method relative to control; format: functional, cell-based
[21] = target: Cannabinoid receptor 1 (Homo sapiens) (UniProt P21554); test: Antagonist activity at recombinant human CB1 receptor expressed in CHOK1 cells assessed as inhibition of CP 55940-induced cAMP accumulation at 10 uM after 20 mins by HTRF assay relative to control; format: functional, cell-based
[22] = target: Muscarinic acetylcholine receptor M2 (Homo sapiens) (UniProt P08172); test: Antagonist activity at recombinant human M2 receptor expressed in CHOK1 cells assessed as inhibition of acetylcholine-induced cAMP accumulation at 10 uM measured after 10 mins by HTRF assay relative to control; format: functional, cell-based
[23] = target: Muscarinic acetylcholine receptor M3 (Homo sapiens) (UniProt P20309); test: Antagonist activity at human M3 receptor expressed in CHOK1 cells assessed as inhibition of acetylcholine-induced calcium flux at 10 uM by fluorimetric method relative to control; format: functional, cell-based
[24] = species: Rattus norvegicus; test: Displacement of [3H]D888 from L-type calcium channel verapamil binding site in rat brain at 10 uM measured after 120 mins by scintillation counting method
[25] = target: GABA-A receptor; alpha-1/beta-2/gamma-2 (Homo sapiens) (UniProt P14867+P47870+P18507); test: Displacement of [3H]muscimol from recombinant human GABAalpha1beta2gamma2 at 10 uM measured after 120 mins by scintillation counting method; format: protein-complex assay
[26] = species: Homo sapiens; test: Displacement of [125I]alpha-bungarotoxin from human muscle type nAChR at 10 uM after 120 mins by scintillation counting method
[27] = target: 3',5'-cyclic-AMP phosphodiesterase 4D (Homo sapiens) (UniProt Q08499); test: Inhibition of recombinant human PDE4D2 at 10 uM using [3H]cAMP as substrate measured after 20 mins by scintillation counting method relative to control
[28] = target: Tyrosine-protein kinase Lck (Homo sapiens) (UniProt P06239); test: Inhibition of recombinant human LCK at 10 uM using Ulight-Poly GAT[EAY(1:1:1)]n as substrate after 10 mins by LANCE assay
[29] = target: Proto-oncogene tyrosine-protein kinase Src (Homo sapiens) (UniProt P12931); test: Inhibition of recombinant human SRC at 10 uM using Ulight-Poly GAT[EAY(1:1:1)]n as substrate after 10 mins by LANCE assay
[30] = target: T2, Muscarinic acetylcholine receptor M1 (Homo sapiens) (UniProt P11229); test: Displacement of [3H]pirenzepine from recombinant human M1 receptor at 10 uM after 60 mins by scintillation counting method
T2 sequence (whole entry): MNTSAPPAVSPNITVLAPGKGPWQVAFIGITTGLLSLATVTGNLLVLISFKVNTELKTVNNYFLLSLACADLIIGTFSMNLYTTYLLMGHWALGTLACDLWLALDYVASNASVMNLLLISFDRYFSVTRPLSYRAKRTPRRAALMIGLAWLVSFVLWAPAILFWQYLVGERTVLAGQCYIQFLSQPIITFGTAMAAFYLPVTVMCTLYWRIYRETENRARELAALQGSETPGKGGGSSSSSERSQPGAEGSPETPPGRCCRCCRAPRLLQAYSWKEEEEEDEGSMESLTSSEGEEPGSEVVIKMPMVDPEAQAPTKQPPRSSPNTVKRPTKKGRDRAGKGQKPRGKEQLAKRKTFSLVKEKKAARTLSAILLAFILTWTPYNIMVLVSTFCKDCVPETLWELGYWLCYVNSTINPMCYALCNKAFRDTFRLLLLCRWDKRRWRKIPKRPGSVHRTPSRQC

[31] = target: Voltage-gated inwardly rectifying potassium channel KCNH2 (Homo sapiens, UniProt Q12809); test: Displacement of [3H]Dofetilide from recombinant human ERG after 60 mins by scintillation counting method
[32] = target: T1, Sodium-dependent noradrenaline transporter; test: Displacement of [3H]nisoxetine from recombinant human norepinephrine transporter after 120 min by scintillation counting method

T1 sequence (P23975 whole entry): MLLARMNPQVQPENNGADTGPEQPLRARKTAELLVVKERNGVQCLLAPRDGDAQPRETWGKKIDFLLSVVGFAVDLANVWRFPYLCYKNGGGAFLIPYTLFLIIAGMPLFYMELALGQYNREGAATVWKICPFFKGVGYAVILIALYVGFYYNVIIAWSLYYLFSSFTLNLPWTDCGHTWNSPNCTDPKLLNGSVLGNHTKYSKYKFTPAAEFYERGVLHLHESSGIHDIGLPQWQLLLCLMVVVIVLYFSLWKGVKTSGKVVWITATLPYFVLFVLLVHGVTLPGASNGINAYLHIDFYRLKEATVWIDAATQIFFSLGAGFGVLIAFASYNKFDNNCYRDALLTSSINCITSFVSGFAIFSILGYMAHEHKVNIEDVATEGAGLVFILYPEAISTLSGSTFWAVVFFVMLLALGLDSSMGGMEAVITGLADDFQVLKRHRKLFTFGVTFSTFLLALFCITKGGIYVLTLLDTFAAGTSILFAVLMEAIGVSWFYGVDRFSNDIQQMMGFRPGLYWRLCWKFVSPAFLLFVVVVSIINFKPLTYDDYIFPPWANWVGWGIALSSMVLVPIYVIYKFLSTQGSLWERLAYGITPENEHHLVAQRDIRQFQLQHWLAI
Cannabinoid receptor 1 (Homo sapiens), sequence (P21554 whole entry): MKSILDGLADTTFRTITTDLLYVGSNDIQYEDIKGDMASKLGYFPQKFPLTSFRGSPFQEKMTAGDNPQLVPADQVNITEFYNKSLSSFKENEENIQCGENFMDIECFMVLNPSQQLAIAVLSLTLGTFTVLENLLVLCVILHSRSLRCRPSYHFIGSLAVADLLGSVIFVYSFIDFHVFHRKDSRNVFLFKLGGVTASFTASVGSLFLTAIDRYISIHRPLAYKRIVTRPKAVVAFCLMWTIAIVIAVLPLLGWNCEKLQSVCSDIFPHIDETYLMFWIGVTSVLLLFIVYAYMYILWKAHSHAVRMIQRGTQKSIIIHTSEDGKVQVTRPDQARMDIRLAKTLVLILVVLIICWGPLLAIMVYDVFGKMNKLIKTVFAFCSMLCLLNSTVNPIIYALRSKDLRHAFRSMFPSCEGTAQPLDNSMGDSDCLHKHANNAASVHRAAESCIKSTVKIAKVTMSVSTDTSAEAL
Voltage-gated inwardly rectifying potassium channel KCNH2, sequence (Q12809 whole entry): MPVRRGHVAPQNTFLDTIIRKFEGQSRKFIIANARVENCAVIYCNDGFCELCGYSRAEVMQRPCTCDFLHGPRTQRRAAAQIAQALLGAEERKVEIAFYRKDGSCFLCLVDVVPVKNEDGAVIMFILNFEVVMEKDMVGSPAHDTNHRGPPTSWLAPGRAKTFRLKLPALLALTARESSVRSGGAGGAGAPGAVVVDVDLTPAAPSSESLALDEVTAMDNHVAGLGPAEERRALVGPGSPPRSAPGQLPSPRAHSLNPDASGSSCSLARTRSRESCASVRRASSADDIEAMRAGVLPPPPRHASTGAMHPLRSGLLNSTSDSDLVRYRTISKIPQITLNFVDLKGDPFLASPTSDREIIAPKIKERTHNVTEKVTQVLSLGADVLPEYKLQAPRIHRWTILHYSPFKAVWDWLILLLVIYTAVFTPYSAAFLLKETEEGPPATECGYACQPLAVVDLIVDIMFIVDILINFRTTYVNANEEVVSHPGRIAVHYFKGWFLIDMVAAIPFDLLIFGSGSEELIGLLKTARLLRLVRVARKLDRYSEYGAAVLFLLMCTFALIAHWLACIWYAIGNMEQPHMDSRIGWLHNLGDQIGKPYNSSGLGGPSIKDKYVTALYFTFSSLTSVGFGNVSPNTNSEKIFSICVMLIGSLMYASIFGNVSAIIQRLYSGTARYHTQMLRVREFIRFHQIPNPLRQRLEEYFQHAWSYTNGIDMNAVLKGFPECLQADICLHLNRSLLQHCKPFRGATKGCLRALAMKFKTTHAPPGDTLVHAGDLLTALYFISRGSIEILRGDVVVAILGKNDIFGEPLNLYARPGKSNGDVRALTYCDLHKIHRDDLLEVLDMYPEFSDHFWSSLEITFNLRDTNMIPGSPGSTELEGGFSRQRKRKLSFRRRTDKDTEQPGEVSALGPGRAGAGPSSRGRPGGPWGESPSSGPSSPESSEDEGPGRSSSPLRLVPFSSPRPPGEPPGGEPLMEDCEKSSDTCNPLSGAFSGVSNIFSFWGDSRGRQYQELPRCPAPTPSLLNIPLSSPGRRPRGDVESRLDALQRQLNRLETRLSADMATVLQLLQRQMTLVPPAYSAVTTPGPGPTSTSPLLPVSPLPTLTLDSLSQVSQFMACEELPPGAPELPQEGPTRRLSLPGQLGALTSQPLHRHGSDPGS
Sodium channel protein type 5 subunit alpha, sequence (Q14524 whole entry): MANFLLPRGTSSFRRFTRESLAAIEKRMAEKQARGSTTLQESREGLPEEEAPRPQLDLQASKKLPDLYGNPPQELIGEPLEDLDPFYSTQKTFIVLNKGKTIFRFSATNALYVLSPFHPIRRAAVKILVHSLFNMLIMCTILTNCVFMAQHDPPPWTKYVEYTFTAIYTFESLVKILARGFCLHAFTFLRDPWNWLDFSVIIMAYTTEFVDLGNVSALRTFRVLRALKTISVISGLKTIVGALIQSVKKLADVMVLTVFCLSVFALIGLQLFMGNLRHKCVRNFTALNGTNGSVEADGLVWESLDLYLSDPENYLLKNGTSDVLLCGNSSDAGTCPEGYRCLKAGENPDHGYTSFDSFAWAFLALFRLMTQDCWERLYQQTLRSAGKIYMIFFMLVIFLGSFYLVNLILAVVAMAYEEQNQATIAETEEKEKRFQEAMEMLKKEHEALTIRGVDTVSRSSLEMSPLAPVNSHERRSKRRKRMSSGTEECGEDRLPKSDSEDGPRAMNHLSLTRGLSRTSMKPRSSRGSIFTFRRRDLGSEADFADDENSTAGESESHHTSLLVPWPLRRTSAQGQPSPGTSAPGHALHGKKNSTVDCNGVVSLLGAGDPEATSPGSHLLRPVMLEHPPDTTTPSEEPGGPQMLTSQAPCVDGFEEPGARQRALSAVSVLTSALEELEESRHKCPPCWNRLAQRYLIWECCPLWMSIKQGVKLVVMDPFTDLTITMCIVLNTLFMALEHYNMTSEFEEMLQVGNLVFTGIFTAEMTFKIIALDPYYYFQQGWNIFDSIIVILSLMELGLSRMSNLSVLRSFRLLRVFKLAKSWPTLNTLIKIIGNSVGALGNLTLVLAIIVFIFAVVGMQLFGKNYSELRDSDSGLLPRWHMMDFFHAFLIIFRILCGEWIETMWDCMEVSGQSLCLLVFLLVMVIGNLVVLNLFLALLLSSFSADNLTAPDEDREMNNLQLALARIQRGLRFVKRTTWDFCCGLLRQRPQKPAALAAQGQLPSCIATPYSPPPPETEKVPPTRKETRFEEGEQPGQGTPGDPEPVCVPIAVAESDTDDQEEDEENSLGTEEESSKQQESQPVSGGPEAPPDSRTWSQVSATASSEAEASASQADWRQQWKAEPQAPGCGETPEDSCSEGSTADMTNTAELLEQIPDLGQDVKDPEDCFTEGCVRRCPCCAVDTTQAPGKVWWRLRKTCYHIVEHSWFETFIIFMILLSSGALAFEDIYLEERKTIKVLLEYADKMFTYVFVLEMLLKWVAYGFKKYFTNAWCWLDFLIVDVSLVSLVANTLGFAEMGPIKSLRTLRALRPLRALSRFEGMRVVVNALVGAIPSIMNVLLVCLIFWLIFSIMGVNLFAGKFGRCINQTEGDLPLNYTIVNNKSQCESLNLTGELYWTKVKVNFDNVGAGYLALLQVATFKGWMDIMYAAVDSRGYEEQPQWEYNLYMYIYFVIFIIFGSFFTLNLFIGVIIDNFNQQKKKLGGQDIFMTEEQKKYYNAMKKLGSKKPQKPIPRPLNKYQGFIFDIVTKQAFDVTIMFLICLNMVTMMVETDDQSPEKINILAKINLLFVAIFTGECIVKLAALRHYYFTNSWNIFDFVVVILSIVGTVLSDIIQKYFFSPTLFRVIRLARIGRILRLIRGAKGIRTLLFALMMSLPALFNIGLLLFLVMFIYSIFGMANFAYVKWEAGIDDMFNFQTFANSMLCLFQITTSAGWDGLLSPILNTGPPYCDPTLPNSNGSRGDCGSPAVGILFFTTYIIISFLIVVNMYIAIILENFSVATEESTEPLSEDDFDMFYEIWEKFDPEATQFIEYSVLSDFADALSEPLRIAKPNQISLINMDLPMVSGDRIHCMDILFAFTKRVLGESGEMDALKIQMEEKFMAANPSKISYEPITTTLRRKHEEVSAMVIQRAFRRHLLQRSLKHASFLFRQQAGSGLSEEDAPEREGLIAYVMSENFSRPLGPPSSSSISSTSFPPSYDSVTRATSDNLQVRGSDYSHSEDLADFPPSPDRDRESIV
Muscarinic acetylcholine receptor M2 (Homo sapiens), sequence (P08172 whole entry): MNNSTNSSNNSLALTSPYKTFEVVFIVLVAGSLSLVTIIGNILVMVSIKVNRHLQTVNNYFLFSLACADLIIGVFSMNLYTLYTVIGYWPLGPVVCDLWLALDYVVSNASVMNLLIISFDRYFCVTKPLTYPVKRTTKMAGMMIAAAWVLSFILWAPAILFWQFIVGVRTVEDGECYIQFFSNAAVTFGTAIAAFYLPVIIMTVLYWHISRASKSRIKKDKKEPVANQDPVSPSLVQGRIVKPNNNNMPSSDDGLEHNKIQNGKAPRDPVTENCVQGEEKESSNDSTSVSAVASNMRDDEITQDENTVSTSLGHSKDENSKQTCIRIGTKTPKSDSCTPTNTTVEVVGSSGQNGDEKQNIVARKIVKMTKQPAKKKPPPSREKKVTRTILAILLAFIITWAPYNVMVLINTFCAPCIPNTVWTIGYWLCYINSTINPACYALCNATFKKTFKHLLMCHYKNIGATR
Type-1 angiotensin II receptor (Homo sapiens), sequence (P30556 whole entry): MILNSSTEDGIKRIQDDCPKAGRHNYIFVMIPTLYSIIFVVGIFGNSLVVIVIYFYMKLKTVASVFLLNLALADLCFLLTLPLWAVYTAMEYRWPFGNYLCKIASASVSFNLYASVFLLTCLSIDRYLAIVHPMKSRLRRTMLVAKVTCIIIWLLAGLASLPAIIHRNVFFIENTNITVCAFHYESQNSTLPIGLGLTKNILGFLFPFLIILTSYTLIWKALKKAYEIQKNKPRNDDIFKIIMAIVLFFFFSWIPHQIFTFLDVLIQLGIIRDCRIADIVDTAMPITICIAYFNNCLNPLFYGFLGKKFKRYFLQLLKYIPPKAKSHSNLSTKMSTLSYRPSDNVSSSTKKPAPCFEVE

Which inhibition [1] does the source give for `N#Cc1cc(S(=O)(=O)Nc2ncns2)ccc1Oc1ccc(-c2cccc(C(F)(F)F)c2)cc1-c1ccnc(CNCCC2CCNCC2)c1` here?
Its inhibition is 80%.

And the IC50 [2]?
Its IC50 is 2000 to 2590 nM.

And the IC50 [3]?
Its IC50 is 309 to 314 nM.

And the IC50 [4]?
Its IC50 is 6440 to 11500 nM.

What about the IC50 [5] of the same compound?
The IC50 was 10000 to 26000 nM.

And the clearance [6]?
The clearance was 39.8 mL/min/kg.

What about the CL free [7] of the same compound?
The CL free was 4759 mL/min/kg.

And the Vd [8]?
The Vd was 0.59 L/kg.

And the fraction unbound [9]?
Its fraction unbound is 0.00281.

What about the fraction unbound [10] of the same compound?
The fraction unbound was 0.00275.

What about the hepatocyte CLint [11] of the same compound?
Its hepatocyte CLint is < 3 µL/min/1e6 cells.

And the hepatocyte CLint [12]?
Its hepatocyte CLint is < 6 µL/min/1e6 cells.

And the hepatocyte CLint [13]?
Its hepatocyte CLint is 6.5 µL/min/1e6 cells.

And the IC50 [14]?
Its IC50 is 5.01 nM.

What about the IC50 [15] of the same compound?
The IC50 was < 0.03 nM.

What about the Activity [16] of the same compound?
The Activity was -2%.

What about the Activity [17] of the same compound?
The Activity was 1%.

What about the Activity [18] of the same compound?
Its Activity is -3%.

And the Activity [19]?
The Activity was -7%.

What about the Activity [20] of the same compound?
Its Activity is -4%.

What about the inhibition [21] of the same compound?
Its inhibition is 11%.

What about the inhibition [22] of the same compound?
Its inhibition is 24%.

What about the inhibition [23] of the same compound?
The inhibition was 29%.

And the inhibition [24]?
The inhibition was 35%.

What about the inhibition [25] of the same compound?
The inhibition was 0%.

And the inhibition [26]?
The inhibition was 21%.

And the inhibition [27]?
The inhibition was -8%.

And the inhibition [28]?
The inhibition was 43%.

And the inhibition [29]?
Its inhibition is 9%.

What about the inhibition [30] of the same compound?
The inhibition was 48%.

And the Ki [31]?
Its Ki is 1090 nM.

And the IC50 [32]?
Its IC50 is 4250 nM.

What about the Ki [32] of the same compound?
Its Ki is 3160 nM.
